Assay outcomes from PubChem.
MrgX1 agonist: activates human MrgX1 receptor signaling; Q96LB2; MrgX1-HEK293 cells, Fluo-4 calcium fluorescence, agonist mode; active compounds read high; B-score at 10 µM; 310,000 compounds, 0.44% hits; AID 588627;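 active = calcium response B-score plate-corrected fluorescence ratio at least 3 library SD, with starting fluorescence B-score inside 5 SD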
Target sequence (Q96LB2 whole entry, looked up): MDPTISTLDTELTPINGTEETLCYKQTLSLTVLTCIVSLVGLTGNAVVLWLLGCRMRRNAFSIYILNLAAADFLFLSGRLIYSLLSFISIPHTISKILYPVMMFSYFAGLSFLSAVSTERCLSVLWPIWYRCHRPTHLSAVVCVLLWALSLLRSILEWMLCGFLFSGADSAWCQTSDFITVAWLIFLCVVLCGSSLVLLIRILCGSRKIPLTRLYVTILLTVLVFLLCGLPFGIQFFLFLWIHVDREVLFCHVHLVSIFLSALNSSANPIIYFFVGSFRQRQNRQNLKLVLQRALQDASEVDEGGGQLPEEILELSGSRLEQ
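System – MrgX1-expressing HEK293 cells · Incubation – cells plated overnight, dye loaded 0.5 h 37 °C, 0.5 h room temperature · Technique – kinetic Fluo-4 NW fluorescence of intracellular calcium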
RGS4 pot: potentiators or activators of RGS4. HEK293 M3R/inducible RGS4, carbachol calcium flux Fluo4; active compounds read low. B-score at 10 µM. 310,000 compounds, 0.92% hits. AID 463111;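 active = B-score of the integrated calcium signal more than 4 SD below the library mean, with starting fluorescence not abnormally high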;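 also: negative B-score means reduced calcium response which marks RGS4 activation or potentiation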
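Assay system: HEK293 FlpIn-TREx cells, stable M3R, doxycycline-inducible RGS4 / Probe or stimulus: carbachol, ECmax concentration / Times: overnight RGS4 induction, 30 min dye load 37 °C, 20 min compound RT / Signal: kinetic calcium fluorescence imaging with Fluo4-AM dye, 2 µM / Measure: Agonist-evoked peak-minus-minimum fluorescence over baseline, integrated ratio, B score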
MrgX1 antag: antagonists of human MrgX1 receptor; MRGX1-HEK293 calcium flux, Fluo-4, BAM8-22 antagonism; active compounds read low; B-score at 10 µM; 310,000 compounds, 1.3% hits; AID 588676;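 active = calcium-response B-score plate-corrected more than 3 library SD below zero, starting fluorescence within 5 deviations, no agonist response on first addition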;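 also: peak minus trough fluorescence over baseline after final BAM8-22 challenge near maximal dose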
RGS4 inh: inhibitors of human RGS4 | P49798 | HEK293 M3R/RGS4 inducible, Fluo-4 calcium flux; active compounds read high; triggered by carbachol at its EC20 | B-score at 10 µM | 310,000 compounds, 0.45% hits | AID 463165;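 active = B-score, a plate-corrected calcium signal, over three deviations above library mean, with baseline fluorescence within five deviations of library mean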;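 also: RGS4 expression induced by doxycycline in cells with stable M3 receptor; B-score is computed from the integrated fluorescence ratio over baseline after carbachol; higher B-score means a larger calcium signal and so more RGS4 inhibition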
Target sequence (P49798 whole entry, looked up): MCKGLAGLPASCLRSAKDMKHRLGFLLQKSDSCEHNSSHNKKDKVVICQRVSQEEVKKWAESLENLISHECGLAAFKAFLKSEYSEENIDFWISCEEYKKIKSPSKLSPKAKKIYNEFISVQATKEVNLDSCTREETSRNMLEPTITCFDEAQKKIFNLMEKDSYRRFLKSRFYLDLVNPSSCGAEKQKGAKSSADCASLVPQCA
MrgX1 PAM: allosterically activates human MrgX1 receptor signaling | Q96LB2 | 310,000 compounds, 0.63% hits | B-score at 10 µM | MrgX1-HEK293, Fluo-4 calcium flux, FDSS; active compounds read high;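 active = plate-corrected calcium response at least 3 library SD above typical, normal starting fluorescence, not activating the receptor alone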;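 also: compound read alongside a low EC10 to EC30 dose of BAM8-22 agonist; peak minus trough fluorescence over baseline measured at the second addition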
Numbers without * were called inactive; i = inactive; . = not tested or not shown. In the library only some 3.5% were active in any assay of this set; here they are far more common.

SMILES | MrgX1 agonist | RGS4 pot | MrgX1 antag | RGS4 inh | MrgX1 PAM
Cc1onc(-c2c(Cl)cccc2Cl)c1C(=O)NC1CCCCC1 | i | i | i | i | i
CCOC(=O)C1=C(COC(=O)/C=C/c2cccc(OC)c2)NC(=O)NC1C (stereo not drawn) | i | -7* | i | i | i
Cc1ccc(CCNc2ccccc2C)cn1 | i | i | i | i | i
COC(=O)c1cccc(NC(=O)c2ccc3c(c2)C(=O)N(Cc2cccnc2)C3=O)c1 | i | i | i | i | i
Cc1cccn2c(=O)c3cc(C#N)c(=NC(=O)c4ccccc4)n(Cc4ccco4)c3nc12 | i | i | -4.9* | i | i
CCC(=O)Oc1ccc2c(C)cc(=O)oc2c1C(=O)CC | i | i | i | i | 6.9*
O=C(COC(=O)c1ccccc1NS(=O)(=O)c1cc([N+](=O)[O-])ccc1Cl)c1ccccc1 | 32* | i | i | i | i
O=c1/c(=C\c2cc([N+](=O)[O-])cc([N+](=O)[O-])c2O)sc2nc3ccccc3n12 | 29* | . | i | . | i
Cc1nc(NS(=O)(=O)c2ccccc2)sc1C(C)(C)C | i | i | i | i | i
CCCC(=NC(C)CC)C1=C(O)CC(c2ccccc2)CC1=O (stereo not drawn) | i | i | i | i | i
Cc1ccc(CNC(=O)CN(C(=O)C2(C)CC(=O)N=C3C=CC=CN32)c2ccc(F)cc2)cc1 (stereo not drawn) | i | i | i | i | i
CCN(CC)c1ccc(C=Nc2ccccc2)c(O)c1 | i | i | i | i | i
CCN(Cc1ccccc1)c1ccc(/C=N/N=C(N)N)cc1 | i | i | -5.5* | i | i
Cc1cc(C(C)(C)C)c(O)c(C(C)(C)C)c1 | i | i | i | i | i
COc1cc(N)c(C(O)c2nccc3cc(OC)c(OC)cc23)cc1OC (stereo not drawn) | i | i | i | i | i
CN(/N=C/c1ccc(O)cc1O)c1nc(-c2ccccc2)cc(-c2ccccc2)n1 | i | i | i | i | i
CC1(C)Cc2c(C#N)c(NC3CCCCC3)nc(-c3ccco3)c2CO1 | 29* | i | i | i | i
Cc1cc(C(=O)O)ccc1-n1c(C)cc(C=C2C(=O)c3ccccc3C2=O)c1C | 29* | i | i | i | i
N#Cc1c(N)nc(SCC(=O)NC2CCCCC2)c(C#N)c1-c1ccc(Cl)cc1 | i | i | i | i | i
O=C(N/N=C/c1ccccc1Cl)c1ccncc1 | i | i | i | i | i
Cc1cc(F)ccc1S(=O)(=O)N1CCCOC1CNC(=O)C(=O)NCCCN1CCOCC1 (stereo not drawn) | i | i | i | i | i
Cc1cc(C)nc(/N=C(\N)Nc2ccc(F)c([N+](=O)[O-])c2)n1 | 38* | i | i | i | i
COCCN=c1scc(-c2ccc3c(c2)NC(=O)CO3)n1/N=C(\C)c1ccc(O)cc1 | i | i | -5.4* | i | i
O=C(O)CCC(=O)NNC(=O)c1ccc(Br)cc1 | i | i | -9.3* | i | i
CCCCN(C(=O)c1ccc(C)c(S(=O)(=O)N2CCOCC2)c1)c1c(N)n(CCCC)c(=O)[nH]c1=O | i | i | i | i | i
SMILES | MrgX1 agonist | RGS4 pot | MrgX1 antag | RGS4 inh | MrgX1 PAM
O=C(Nc1cc2c3c(c1)CC(=O)N3CCC2)C1CCCCC1 | i | i | i | i | i
C1CCc2c(nc3nnnn3c2NC2CCCC2)C1 | i | i | i | i | i
Cc1nnsc1Sc1ccccc1 | i | i | i | i | i
COc1cc(/C=C2\C(=N)N3N=C(C)SC3=NC2=O)cc(Cl)c1OCCOc1ccc(NC(C)=O)cc1 | i | i | i | i | 7.6*
COc1cc2c(cc1NC(=O)C(C)Sc1ccc(C)cc1)oc1ccccc12 (stereo not drawn) | i | -7* | i | i | i
CC1=NOC(=O)/C1=C/c1ccc(-c2ccc(Cl)cc2)o1 | 46* | . | i | . | i
CCOC(=O)c1cc(NC(=O)Nc2ccccn2)c(C)nc1C | i | i | i | i | i
NCCCCCc1nnc(SCc2ccc(Cl)c(Cl)c2)o1 | i | -7.1* | i | i | i
COn1c(SC(C)C)nc2ccccc2c1=O | i | i | i | i | 9.2*
O=C(NCc1cccnc1)c1cn(-c2ccccc2)nc1-c1ccccc1 | i | i | i | i | i
CCN1/C(=C/C=C/c2oc3ccc4ccccc4c3[n+]2CC)Oc2ccc3ccccc3c21 | i | -9* | -7.8* | i | i
CN(Cc1ccc(F)cc1)C(=O)c1sccc1-c1ccccc1 | i | -7.2* | i | i | i
Nc1c2c(nc3ccc(Br)cc13)N(c1ccccc1)CC2 | i | . | i | . | i
Cc1c(Br)c([N+](=O)[O-])nn1CCCC(=O)N1CCN(c2ccccc2)CC1 | i | i | i | i | i
CCN(CC)S(=O)(=O)c1ccc(=O)[nH]c1 | i | i | i | i | i
O=C(Nc1ccccc1F)c1ccc(CSc2ccccc2)o1 | i | i | i | i | i
Cc1cccc(N=C2C(=O)Nc3c(Cl)cccc32)c1 | 28* | i | i | i | i
CN(Cc1ccccc1)C(=O)C1CCN(S(=O)(=O)c2ccc(-n3cnnn3)cc2)CC1 | i | i | i | i | i
CCOC(=O)C1CCN(S(=O)(=O)c2ccc3c(c2)CCN3C(=O)C2CCC2)CC1 | i | i | i | i | i
Cc1ccc(C2NC(=O)NC(O)(C(F)(F)F)C2C(=O)c2ccccc2)o1 (stereo not drawn) | i | i | i | i | i
CCC1CCCCN1CCCNC(=O)CSc1nc2nc(C)c(Cc3ccccc3Cl)c(C)n2n1 (stereo not drawn) | i | -7* | i | i | i
Cc1cc(C)c(S(=O)(=O)c2ccccc2)c(N(C)C)n1 | i | i | i | i | i
C=CCc1cccc([C@@H]2[C@@H](C)CC[C@H]3C(=O)N4[C@@H](c5cc(OC)c(OC)c(OC)c5)c5[nH]c6ccccc6c5C[C@H]4C(=O)N23)c1 | i | i | i | i | i
Cc1cc(NC(=O)CSc2nnc(N)s2)c([N+](=O)[O-])cc1C | i | i | -7* | i | i
CC(C)[N+](C)(C)CC#CC(O)(c1ccccc1)c1ccccc1 | i | -7.8* | i | i | i
C=CCN1C(=O)[C@@H]2Cc3c([nH]c4ccccc34)C(c3ccc(O)cc3)N2C1=S (stereo partly drawn) | i | i | -5.3* | i | i
S=C(Nc1ccc(N2CCOCC2)cc1)Nc1ccc2nc(-c3ccco3)c(-c3ccco3)nc2c1 | i | -7* | i | i | i
